Reference: ChEMBL document CHEMBL3132832, “Design of Potential Bisubstrate Inhibitors against Mycobacterium tuberculosis (Mtb) 1-Deoxy-D-Xylulose 5-Phosphate Reductoisomerase (Dxr)-Evidence of a Novel Binding Mode” (Medchemcomm, 2013)
Values after ≈ are worked out from the molar mass of the structure shown. Active and inactive are the calls of the source. The calls are words filed in the database; no cut-off is given here.

Key:
[1] = system: Mycobacterium tuberculosis; assay: Antitubercular activity against Mycobacterium tuberculosis H37Rv ATCC 27294 after 2 weeks; type: functional; conditions: H37Rv ATCC 27294, 336 h
How it was run: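 Mtb H37Rv was grown to OD 0.5 in 7H9 with 0.05% Tween-80, 0.2% glycerol and ADC, then diluted 1:1000. Inhibitors from 50 mg/mL DMSO stocks were serially 2-fold diluted (eight dilutions). Three independent measurements.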

[2] = system: Mycobacterium tuberculosis; assay: Inhibition of His-tagged Mycobacterium tuberculosis DXR expressed in Escherichia coli BL21(DE3) using DXP as substrate assessed as residual activity at 100 uM preincubated for 10 mins followed by NADPH and substrate addition by spectrophotometric analysis relative to control
How it was run: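 IMAC-purified His-tagged Mtb Dxr was tested with inhibitor at 100 μM, preincubated 10 min at 37 °C before substrate. NADPH oxidation was followed spectrophotometrically at 37 °C. Inhibition is relative. Duplicate assays.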

[3] = Inhibition of His-tagged Mycobacterium tuberculosis DXR expressed in Escherichia coli BL21(DE3) using DXP as substrate assessed as oxidation of NADPH preincubated for 10 mins followed by NADPH and substrate addition by spectrophotometric analysis
How it was run: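 Activity was read spectrophotometrically at 37 °C as NADPH oxidation. Enzyme was preincubated with inhibitor for 10 min at 37 °C before substrate. Run in duplicate. IC50 came from nonlinear regression of dose-response plots.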

[4] = system: Mycobacterium tuberculosis; assay: Uncompetitive inhibition of His-tagged Mycobacterium tuberculosis DXR expressed in Escherichia coli BL21(DE3) using DXP as substrate at 5 to 50 uM by Lineweaver-Burk plot analysis in presence of 0.01 to 0.05 uM NADPH
[5] = system: Mycobacterium tuberculosis; assay: Competitive inhibition of His-tagged Mycobacterium tuberculosis DXR expressed in Escherichia coli BL21(DE3) using DXP as substrate at 5 to 50 uM by Lineweaver-Burk plot analysis in presence of NADPH
How it was run: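 For mode of inhibition versus DXP, purified His-tagged Mtb Dxr was run at 37 °C with NADPH fixed at 150 µM or 30 µM depending on inhibitor. Enzyme and inhibitor were preincubated 10 min at 37 °C before substrate. NADPH oxidation was followed spectrophotometrically. Duplicates were analysed by Lineweaver-Burk plots.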

[6] = system: Mycobacterium tuberculosis; assay: Noncompetitive inhibition of His-tagged Mycobacterium tuberculosis DXR expressed in Escherichia coli BL21(DE3) using DXP as substrate at 5 to 50 uM by Lineweaver-Burk plot analysis in presence of 0.01 to 0.05 uM NADPH

SMILES	MIC99 [1] [µg/mL]	Activity [2] [%]	IC50 [3] [µM]	also measured
CCOP(=O)(CCCN(O)C(=O)CCCc1ccccc1)OCC	200 (≈ 560 µM)	–	–	–
CC(=O)N(CCCP(=O)(O)O)OCC1CCCCC1	–	83.5	–	–
CC(=O)N(CCCP(=O)(O)O)OCc1ccc(C(C)C)cc1	–	–	48.4	–
CC(=O)N(O)CCCP(=O)([O-])O.[Na+]	> 500	–	2.39	inhibition [4]: Active; inhibition [5]: Active
CC(=O)N(CCCP(=O)(O)O)OCCc1ccccc1	–	81.5	–	–
O=C(Cc1ccccc1)N(O)CCCP(=O)(O)O	–	–	26.9	–
O=CN(O)CCCP(=O)(O)O [FOSMIDOMYCIN]	> 500	–	–	–
O=C(C1CCCCC1)N(O)CCCP(=O)(O)O	–	80	–	–
CCOP(=O)(CCCN(O)C=O)OCC	250 (≈ 1050 µM)	–	–	–
O=C(CCCc1ccccc1)N(O)CCCP(=O)([O-])O.[Na+]	> 200	–	17.8	inhibition [6]: Active; inhibition [5]: Active
CC(=O)N(CCCP(=O)(O)O)OCCCc1ccccc1	–	77.5	–	–
